Data from ChEMBL document CHEMBL1132278, “Discovery of novel antitumor sulfonamides targeting G1 phase of the cell cycle” (J Med Chem, 1999).
Values after ≈ are worked out from the molar mass of the structure shown.

Columns and labels:
Type in all cases: functional, cell-based
MC-38 = experiment: In vitro antiproliferative activity against colon 38 murine adenocarcinoma; conditions: Mus musculus
Summary of the method: (§1)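 RPMI1640 with 10% FBS; seeded at 2.5×10³ cells/well for KB and colon 38, 1.25×10³ cells/well for P388; preincubated 24 h at 37 °C, 5% CO2. DMSO stocks were diluted 3-fold serially in medium, with 200 μg/mL the top dilution. Exposure was continuous for 3 days, then MTT for 1–2 h. Formazan was read in DMSO at 540/660 nm, and IC50 was taken by least squares.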

KB = experiment: Antiproliferative activity against KB human nasopharynx carcinoma in vitro; summary of the method: as §1
P388 = experiment: Antiproliferative activity against P388 murine leukemia in vitro; conditions: Mus musculus; summary of the method: as §1

IC50 (KB) | IC50 (P388) | SMILES | IC50 (MC-38)
61 µg/mL (≈ 189 µM) | 14 µg/mL (≈ 43.4 µM) | N#Cc1ccccc1S(=O)(=O)Nc1cccc2c(C#N)c[nH]c12 | 2.8 µg/mL (≈ 8.69 µM)
26 µg/mL (≈ 65 µM) | 4.8 µg/mL (≈ 12 µM) | CS(=O)(=O)Nc1cccc(S(=O)(=O)Nc2cccc3c(Cl)c[nH]c23)c1 | 1.5 µg/mL (≈ 3.75 µM)
1.4 µg/mL (≈ 4.28 µM) | 0.17 µg/mL (≈ 0.519 µM) | COc1ccc(S(=O)(=O)Nc2cccc3c(C#N)c[nH]c23)cc1 | 0.17 µg/mL (≈ 0.519 µM)
18 µg/mL (≈ 45 µM) | 18 µg/mL (≈ 45 µM) | CS(=O)(=O)Nc1ccccc1S(=O)(=O)Nc1cccc2c(Cl)c[nH]c12 | 45 µg/mL (≈ 113 µM)
8.2 µg/mL (≈ 25.4 µM) | 0.2 µg/mL (≈ 0.62 µM) | N#Cc1cccc(S(=O)(=O)Nc2cccc3c(C#N)c[nH]c23)c1 | 0.09 µg/mL (≈ 0.279 µM)
> 100 µg/mL | > 100 µg/mL | O=C(O)c1ccc(S(=O)(=O)Nc2cccc3c(Cl)c[nH]c23)cc1 | > 100 µg/mL
21 µg/mL (≈ 60 µM) | 0.87 µg/mL (≈ 2.49 µM) | NC(=O)c1ccc(S(=O)(=O)Nc2cccc3c(Cl)c[nH]c23)cc1 | 0.19 µg/mL (≈ 0.543 µM)
15 µg/mL (≈ 38.4 µM) | 3.5 µg/mL (≈ 8.96 µM) | CS(=O)(=O)Nc1ccc(S(=O)(=O)Nc2cccc3c(C#N)c[nH]c23)cc1 | 1.2 µg/mL (≈ 3.07 µM)
12 µg/mL (≈ 30 µM) | 1.6 µg/mL (≈ 4 µM) | CS(=O)(=O)Nc1ccc(S(=O)(=O)Nc2cccc3c(Cl)c[nH]c23)cc1 | 0.26 µg/mL (≈ 0.65 µM)
13 µg/mL (≈ 32.5 µM) | 0.15 µg/mL (≈ 0.375 µM) | NS(=O)(=O)Cc1ccc(S(=O)(=O)Nc2cccc3c(Cl)c[nH]c23)cc1 | 0.12 µg/mL (≈ 0.3 µM)
2.2 µg/mL (≈ 7.68 µM) | 4.3 µg/mL (≈ 15 µM) | Cc1ccc(S(=O)(=O)Nc2cccc3cc[nH]c23)cc1 | 2.4 µg/mL (≈ 8.38 µM)
0.55 µg/mL (≈ 1.63 µM) | 0.76 µg/mL (≈ 2.26 µM) | COc1ccc(S(=O)(=O)Nc2cccc3c(Cl)c[nH]c23)cc1 | 0.2 µg/mL (≈ 0.594 µM)
36 µg/mL (≈ 125 µM) | 14 µg/mL (≈ 48.7 µM) | Nc1ccc(S(=O)(=O)Nc2cccc3cc[nH]c23)cc1 | 6.1 µg/mL (≈ 21.2 µM)
10 µg/mL (≈ 31.1 µM) | 0.81 µg/mL (≈ 2.52 µM) | Nc1ccc(S(=O)(=O)Nc2cccc3c(Cl)c[nH]c23)cc1 | 0.23 µg/mL (≈ 0.715 µM)
11 µg/mL (≈ 33.2 µM) | 1.4 µg/mL (≈ 4.22 µM) | N#Cc1ccc(S(=O)(=O)Nc2cccc3c(Cl)c[nH]c23)cc1 | 0.13 µg/mL (≈ 0.392 µM)
0.67 µg/mL (≈ 2.22 µM) | 1.1 µg/mL (≈ 3.64 µM) | COc1ccc(S(=O)(=O)Nc2cccc3cc[nH]c23)cc1 | 1.5 µg/mL (≈ 4.96 µM)
6 µg/mL (≈ 19.6 µM) | 6 µg/mL (≈ 19.6 µM) | O=S(=O)(Nc1cccc2cc[nH]c12)c1ccc(Cl)cc1 | 7 µg/mL (≈ 22.8 µM)
15 µg/mL (≈ 37.5 µM) | 0.9 µg/mL (≈ 2.25 µM) | CNS(=O)(=O)c1ccc(S(=O)(=O)Nc2cccc3c(Cl)c[nH]c23)cc1 | 0.24 µg/mL (≈ 0.6 µM)
8.5 µg/mL (≈ 28.6 µM) | 4.2 µg/mL (≈ 14.1 µM) | N#Cc1ccc(S(=O)(=O)Nc2cccc3cc[nH]c23)cc1 | 1.8 µg/mL (≈ 6.05 µM)
15 µg/mL (≈ 44.1 µM) | 2.5 µg/mL (≈ 7.35 µM) | N#Cc1c[nH]c2c(NS(=O)(=O)c3ccc(C(N)=O)cc3)cccc12 | 0.68 µg/mL (≈ 2 µM)
33 µg/mL (≈ 102 µM) | 0.53 µg/mL (≈ 1.64 µM) | N#Cc1ccc(S(=O)(=O)Nc2cccc3c(C#N)c[nH]c23)cc1 | 0.12 µg/mL (≈ 0.372 µM)
> 100 µg/mL | > 100 µg/mL | N#Cc1c[nH]c2c(NS(=O)(=O)c3ccc(C(=O)O)cc3)cccc12 | > 100 µg/mL
4.4 µg/mL (≈ 14.1 µM) | 0.72 µg/mL (≈ 2.31 µM) | N#Cc1c[nH]c2c(NS(=O)(=O)c3ccc(N)cc3)cccc12 | 0.28 µg/mL (≈ 0.896 µM)
 | 0.32 µg/mL (≈ 0.862 µM) | COc1ccc(S(=O)(=O)Nc2cccnc2Nc2ccc(O)cc2)cc1 [ABT-751] | 
4.4 µg/mL (≈ 11.4 µM) | 0.45 µg/mL (≈ 1.17 µM) | NS(=O)(=O)c1ccc(S(=O)(=O)Nc2cccc3c(Cl)c[nH]c23)cc1 [INDISULAM] | 0.1 µg/mL (≈ 0.259 µM)
